In publication PMC3064895 (Cancer Chemotherapy and Pharmacology, 2010):
“And” between values parts separate entries of the source, which are not always exact repeats. Identical values can stand only once.

Legend:
[1] = Safety: adverse events by NCI-CTCAE v3.0; format: in vivo, patients with advanced cancer
In short: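 Patients with advanced cancer took the oral kinase inhibitor at 400 mg bid, continuously, in 28-day cycles. Safety, including laboratory tests, was checked at screening, at baseline and on day 1 of each cycle. Treatment-emergent AEs were graded by NCI-CTCAE v3.0 for incidence, severity, seriousness and drug relationship, and summarized descriptively for all patients with ≥1 dose.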

[2] = Supine blood pressure and heart rate; format: in vivo, patients with advanced cancer; conditions: for Mean (SD) maximal change from baseline in supine HR / Mean (SD) maximal change from baseline in supine diastolic BP / Mean (SD) maximal change from baseline in supine systolic BP: over 12-h period; for Mean increase from baseline in diastolic BP, individual patient / Mean increase from baseline in systolic BP, individual patient: patient with confirmed PR
[3] = observational study by Schmidinger et al.; cited from earlier work
[4] = QT/QTc interval on 12-lead Holter ECG; format: in vivo, patients with advanced cancer
[5] = 2 h post-dose, Day 1 of cycle 2
[6] = 4 h post-dose, Day 1 of cycle 2
[7] = 6 h post-dose, Day 1 of cycle 2
[8] = 8 h post-dose, Day 1 of cycle 2
[9] = 12 h post-dose, Day 1 of cycle 2
[10] = at t max, Day 1 of cycle 2, listed as Sorafenib
[11] = Day 1 of cycle 2, listed as Sorafenib
[12] = over 12-h period, Day 1 of cycle 2
[13] = over 12-h period, Day 1 of cycle 2, listed as Sorafenib

SMILES: CNC(=O)c1cc(Oc2ccc(NC(=O)Nc3ccc(Cl)c(C(F)(F)F)c3)cc2)ccn1 [sorafenib]
- Patients with treatment interruptions ([1]; N = 53): 75.5%
- Patients with treatment interruptions because of treatment-emergent AEs ([1]; N = 53): 43.4%
- Rash/desquamation, drug-related, Grade ≥3 ([1]; N = 53): 3 (6) n (%)
- Rash/desquamation, drug-related, all grades ([1]; N = 53): 20 (38) n (%)
- Sensory neuropathy, drug-related, Grade ≥3 ([1]; N = 53): 0 (0) n (%)
- Sensory neuropathy, drug-related, all grades ([1]; N = 53): 7 (13) n (%)
- Any drug-related adverse event, Grade ≥3 ([1]; N = 53, sorafenib 400 mg bid): 16 n (%) and 16 (30) n (%)
- Any drug-related adverse event, all grades ([1]; N = 53, sorafenib 400 mg bid): 43 n (%) and 43 (81) n (%)
- Deaths during the study or within 30 days of the last dose ([1]; all secondary to disease progression, considered unrelated to study drug): Seven
- Discontinuations because of drug-related AEs ([1]; of the patients discontinued because of AEs): 3 patients
- Mean (SD) change from baseline in supine HR [2, 5]: −5.4 (9.2) bpm
- Mean (SD) change from baseline in supine HR ([2]; 2 h post-dose, Day 1 of cycle 5): −0.03 (7.1) bpm
- Mean (SD) change from baseline in supine HR [2, 6]: −4.0 (8.8) bpm
- Mean (SD) change from baseline in supine HR ([2]; 4 h post-dose, Day 1 of cycle 5): 0.1 (9.2) bpm
- Mean (SD) change from baseline in supine HR [2, 7]: −6.0 bpm
- Mean (SD) change from baseline in supine HR ([2]; 6 h post-dose, Day 1 of cycle 2, listed as Sorafenib): −6.0 (8.9) bpm
- Mean (SD) change from baseline in supine HR ([2]; 6 h post-dose, Day 1 of cycle 5): 0 (8.7) bpm
- Mean (SD) change from baseline in supine HR [2, 8]: −4.2 (11.3) bpm
- Mean (SD) change from baseline in supine HR ([2]; 8 h post-dose, Day 1 of cycle 5): 0.7 (8.6) bpm
- Mean (SD) change from baseline in supine HR [2, 9]: −5.8 (13.3) bpm
- Mean (SD) change from baseline in supine HR ([2]; 12 h post-dose, Day 1 of cycle 5): 1.6 (10.0) bpm
- Patients with BP ≥150/90 mm Hg at t max ([2]; Day 1 of cycle 5, sorafenib 400 mg bid): 2 n (%)
- Mean (SD) change from baseline in supine HR ([2]; Pre-dose, Day 1 of cycle 2): −4.4 (8.1) bpm
- Mean (SD) change from baseline in supine HR ([2]; Pre-dose, Day 1 of cycle 5): −2.9 (10.0) bpm
- Patients who exceeded 150/90 mm Hg (both systolic and diastolic) ([2]; after 1 cycle): Four
- Patients who exceeded a systolic reading of 150 mm Hg only ([2]; after 1 cycle): 4 patients
- Patients with a diastolic reading surpassing 90 mm Hg only ([2]; after 1 cycle): 2 patients
- Patients who had become hypertensive ([2]; after 1 cycle (6% at baseline)): Thirty-two
- Increase in both systolic and diastolic BP at t max ([2]; after both 1 and 4 cycles): 11–12 mm Hg
- Patients hypertensive ([2]; at cycle 4): 13%
- Mean (SD) change from baseline in supine HR ([2]; at t max, Day 1 of cycle 2): −6.6 bpm
- Mean (SD) change from baseline in supine HR [2, 10]: −6.6 (10.6) bpm
- Mean (SD) change from baseline in supine HR ([2]; at t max, Day 1 of cycle 5): −3.3 bpm
- Mean (SD) change from baseline in supine HR ([2]; at t max, Day 1 of cycle 5, listed as Sorafenib): −3.3 (7.3) bpm
- Patients who started receiving antihypertensive medications during treatment ([2]; during treatment with sorafenib): Three
- Mean (SD) maximal change from baseline in supine HR ([2]; Day 1 of cycle 2): 2.9 (±8.2) bpm
- Mean (SD) maximal change from baseline in supine diastolic BP ([2]; Day 1 of cycle 2): 19.8 (±9.0) mm Hg
- Mean (SD) maximal change from baseline in supine systolic BP ([2]; Day 1 of cycle 2): 27.7 (±18.5) mm Hg
- Mean (SD) maximal change from baseline in supine HR [2, 11]: 2.9 (8.2) bpm
- Mean (SD) maximal change from baseline in supine diastolic BP [2, 11]: 19.8 (9.0) mm Hg
- Mean (SD) maximal change from baseline in supine systolic BP [2, 11]: 27.7 (18.5) mm Hg
- Mean (SD) maximal change from baseline in supine HR ([2]; Day 1 of cycle 5): 8.3 (±6.8) bpm
- Mean (SD) maximal change from baseline in supine diastolic BP ([2]; Day 1 of cycle 5): 22.0 (11.2) mm Hg
- Mean (SD) maximal change from baseline in supine systolic BP ([2]; Day 1 of cycle 5): 24.8 (14.4) mm Hg
- Mean (SD) maximal change from baseline in supine HR ([2]; Day 1 of cycle 5, listed as Sorafenib): 8.3 (6.8) bpm
- Mean increase from baseline in diastolic BP, individual patient ([2]; after 1 cycle): 31.0 mm Hg
- Mean increase from baseline in systolic BP, individual patient ([2]; after 1 cycle): 44.5 mm Hg
- Mean increase from baseline in diastolic BP, individual patient ([2]; after 4 cycles): 40.8 mm Hg
- Mean increase from baseline in systolic BP, individual patient ([2]; after 4 cycles): 29.3 mm Hg
- Incidence of ≥10 LVEF(%) reduction [3]: 5%
- Mean (SD) change from baseline in QTcB [4, 5]: 0.5 (18.0) ms
- Mean (SD) change from baseline in QTcB [4, 6]: 2.0 (20.2) ms
- Mean (SD) change from baseline in QTcB [4, 7]: 1.6 (17.3) ms
- Mean (SD) change from baseline in QTcB [4, 8]: 0.2 (16.1) ms
- Mean (SD) change from baseline in QTcB [4, 9]: 2.9 (17.2) ms
- Mean (SD) change from baseline in QTcB ([4]; Pre-dose, Day 1 of cycle 2): 1.1 (18.3) ms
- Patients with a QTcB or QTcF value >500 ms ([4]; at any time during the study): No patient
- Mean (SD) change from baseline in QTcB ([4]; at t max, Day 1 of cycle 2): 4.2 ms and 4 ms
- Mean (SD) change from baseline in QTcB [4, 10]: 4.2 (19.2) ms
- Patients with a ≥60-ms change from baseline in QTcB or QTcF ([4]; during the study): no patient
- Mean (SD) maximal change from baseline in QT [4, 12]: 32.9 (24.1) ms
- Mean (SD) maximal change from baseline in QTcB [4, 12]: 16.4 ms and 16 ms
- Mean (SD) maximal change from baseline in QTcF [4, 12]: 19.8 ms and 20 ms
- Mean (SD) maximal change from baseline in QTcB [4, 13]: 16.4 (15.3) ms
- Mean (SD) maximal change from baseline in QTcF [4, 13]: 19.8 (14.4) ms
- Mean increases from baseline by time point, QTcB (range) ([4]; over 12 h, after 1 cycle): 0.2 to 2.9 ms
- Mean increases from baseline by time point, QTcF (range) ([4]; over 12 h, after 1 cycle): 4.2 to 5.8 ms
- QTcF value, individual patient ([4]; patient with maximum prolongation, after 1 cycle, baseline 396.7 ms): 446.3 ms
